Screens: PubChem, several laboratories
DAX1 inh-1 = NR0B1 (DAX1) inhibition; P51843; HEK293 Gal4-DAX1 luciferase reporter, luminescence; inhibition, % at 6.75 µM; 340,000 compounds, 0.99% hits; AID 504766;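 active means inhibition above the mean over all tested compounds plus 3 SD, cut at about 4.2% in these data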;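 further: inhibition shows as a rise in luminescence from relieved DAX1 repression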
JMJD2C inh = blocks human GASC-1 demethylase activity; Q9H3R0; GST-JMJD2C(1-420) H3K9me3 demethylation, DELFIA europium; inhibition, % at 2.35 µM; 330,000 compounds, 0.069% hits; AID 2099;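 active means more than half of a compound's replicate wells show inhibition beyond 50%, single wells judged on their own value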;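 further: signal counts dimethyl H3K9 product captured on neutravidin plate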
Target sequence (Q9H3R0 1-420 limits assumed): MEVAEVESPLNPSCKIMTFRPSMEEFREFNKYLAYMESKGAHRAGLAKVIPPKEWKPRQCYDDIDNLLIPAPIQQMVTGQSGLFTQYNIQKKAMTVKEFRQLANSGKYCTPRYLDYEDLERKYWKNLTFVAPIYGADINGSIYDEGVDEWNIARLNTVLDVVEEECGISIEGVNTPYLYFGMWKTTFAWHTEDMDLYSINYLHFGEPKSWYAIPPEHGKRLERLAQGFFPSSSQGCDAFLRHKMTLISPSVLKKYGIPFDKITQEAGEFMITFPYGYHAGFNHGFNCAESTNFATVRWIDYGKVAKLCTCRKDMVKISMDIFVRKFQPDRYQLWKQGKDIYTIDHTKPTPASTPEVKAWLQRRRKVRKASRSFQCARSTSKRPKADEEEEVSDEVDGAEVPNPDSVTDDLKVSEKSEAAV
DAX1 inh-2 = DAX1 (NR0B1) inhibition, primary screen | AID 652010 | HEK293T StAR-luciferase reporter, SF-1/DAX-1 repression relief | inhibition, % at 6.8 µM | 370,000 compounds, 1.1% hits;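 active means inhibition above the mean over all tested compounds plus 3 SD, cut at about 3.6% in these data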;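 further: higher inhibition means more luminescence from relief of DAX-1 repression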
NR2E3 ag-1 = agonists of human nuclear receptor NR2E3. Q9Y5X4. GST-NR2E3/biotin-RetCOR TR-FRET, 1536-well. inhibition of corepressor binding, % at 4.78 µM. 320,000 compounds, 0.12% hits;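 active means percent inhibition above the cutoff of mean plus 3 SD of all tested compounds, set per screening campaign, cut at about 20% in these data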
Target sequence (Q9Y5X4 whole entry, looked up): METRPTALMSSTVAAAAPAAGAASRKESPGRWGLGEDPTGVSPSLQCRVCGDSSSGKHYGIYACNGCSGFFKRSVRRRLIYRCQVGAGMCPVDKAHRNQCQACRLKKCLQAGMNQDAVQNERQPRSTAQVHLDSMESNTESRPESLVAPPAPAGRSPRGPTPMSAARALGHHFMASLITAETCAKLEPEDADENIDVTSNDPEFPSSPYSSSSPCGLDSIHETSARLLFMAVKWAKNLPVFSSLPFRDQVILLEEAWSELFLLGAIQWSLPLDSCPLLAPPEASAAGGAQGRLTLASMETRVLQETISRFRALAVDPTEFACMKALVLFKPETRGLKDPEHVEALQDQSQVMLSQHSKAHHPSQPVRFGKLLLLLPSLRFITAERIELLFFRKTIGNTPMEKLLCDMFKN
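Material – GST-tagged NR2E3 plus biotinylated RetCOR corepressor · Quantity – NR2E3 fusion 1.35 nM · Times – 5 h incubation at 4 °C · Medium – pH 7.5 Tris-based buffer · Technique – TR-FRET, Eu(K)-anti-GST donor, streptavidin-D2 acceptor, ex 340, em 617/671 nm · Benchmarks – high control biotin, low control 0.6% DMSO · Format – 1536-well plates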
NR2E3 ag-2 = activates human NR2E3 receptor; inhibition of corepressor binding, % at 3.98 µM; 360,000 compounds, 0.35% hits; AID 602229; CHO-S Gal4-NCOR/VP16-NR2E3 two-hybrid, luciferase;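 active means inhibition above the mean of all tested compounds plus 3 SD, cut at about 70% in these data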;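 further: higher means lower luciferase signal from less NR2E3 corepressor binding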
SMARCA2 act = increases SMARCA2 function in MMTV reporter cells; MG213 cells, MMTV-luciferase reporter, dexamethasone, overnight; activation, % at 9.1 µM; 370,000 compounds, 1% hits; in the data active means activation above about 7.8%
DAX1 inh confirm = confirmation of human DAX1 (NR0B1) inhibitors; shares compounds with DAX1 inh-2; HEK293T StAR-promoter luciferase reporter, SF-1/DAX-1 repression; inhibition, % at 6.8 µM; 2,400 compounds, 87% hits; AID 652134;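 active means inhibition above the average of every tested compound plus 3 SD, cut at about 3.8% in these data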;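 further: active compounds raise luminescence by relieving repression of the StAR reporter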
SF1 AF2mut Luc = counter-screen for DAX1 inhibitors: nonselective inhibitors with SF-1 AF2 mutant | shares compounds with DAX1 inh-2 | 2,400 compounds, 78% hits | HEK293 StAR-luciferase, luminescence | inhibition, % at 6.8 µM | AID 652136;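 active means inhibition above the mean of all tested compounds plus 3 SD, cut at about 3% in these data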
SMARCA2 conf = confirmation of SMARCA2 (BRM) function activators; shares compounds with SMARCA2 act; activation, % at 9.1 µM; MG213 cells, MMTV-luciferase with dexamethasone, luminescence, overnight; MG213 cells expressing E1A, Rb sequestered; DMSO wells 0%, reference activator 100%; 3,500 compounds, 30% hits; AID 652260;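 active means activation above its plate's cutoff, the mean activation of tested wells plus 3 SD, cut at about 7.9% in these data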
VP16 Luc act = activates GAL4-VP16 luciferase, flagging SMARCA2 activator hits; shares compounds with SMARCA2 act; HEK293 GAL4-VP16 pG5luc reporter, luciferase luminescence; scaled: DMSO wells 0%, SAHA wells 100%; activation, % at 9.1 µM; 3,500 compounds, 41% hits;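 active means activation above the solvent-only control well mean plus 3 SD, averaged across control plates, cut at about 5.2% in these data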
Of the large screens only hits and unclear results are named; the others gave an inactive call (follow-up assays come after a bar, where shown). In the library only some 3.2% were active in any assay of this set; here they are far more common.

COc1ccc(-c2cn3cc(C(F)(F)F)cc(Cl)c3n2)cc1	DAX1 inh-2 5.1, SMARCA2 act 12 | DAX1 inh confirm 8.7 | SF1 AF2mut Luc 6.9 | SMARCA2 conf inactive | VP16 Luc act 11
CC1Cc2cc(/C=C3/SC(=S)NC3=O)ccc2O1 (stereo not drawn)	none
CCCC(=O)N(c1ccc(OCC)cc1)C1C=CS(=O)(=O)C1 (stereo not drawn)	none
Cc1csc(NC(=O)c2cc(C)on2)n1	DAX1 inh-2 7.0, SMARCA2 act 11 | DAX1 inh confirm 6.8 | SF1 AF2mut Luc 5.9 | SMARCA2 conf inactive | VP16 Luc act 7.5
O=C(NC1CCc2ccccc21)c1cc(COc2ccc(F)cc2Cl)on1 (stereo not drawn)	none
COC(=O)c1ccccc1NC(=O)N1CCc2ccc(NC(=O)c3ccccn3)cc2C1	DAX1 inh-2 5.1, SMARCA2 act 8.1 | DAX1 inh confirm inactive | SF1 AF2mut Luc inactive | SMARCA2 conf inactive | VP16 Luc act 7.5
COc1cc(C2C=C(C34CC5CC(CC(C5)C3)C4)NC(=S)N2)cc(OC)c1OC (stereo not drawn)	none
Cc1ccc(S(=O)(=O)O/N=C2\CCCc3ccccc32)cc1	none
NC(=O)c1ccsc1NC(=O)c1coc2ccccc2c1=O	DAX1 inh-2 4.7, SMARCA2 act 9.0 | DAX1 inh confirm 12 | SF1 AF2mut Luc 3.7 | SMARCA2 conf 23 | VP16 Luc act 8.9
CC(C)c1cc(C(=O)Nc2ccc3c(c2)OCO3)no1	DAX1 inh-2 6.4, SMARCA2 act 8.0 | DAX1 inh confirm 16 | SF1 AF2mut Luc 7.1 | SMARCA2 conf inactive | VP16 Luc act 9.1
COc1cc(C=C(c2nc3ccccc3s2)c2nc3ccccc3s2)ccc1O	none
Cc1nn(-c2ccccc2)c2sc(C(=O)NCc3ccc4c(c3)OCO4)cc12	none (no result: DAX1 inh-1, JMJD2C inh, NR2E3 ag-1, NR2E3 ag-2)
Cn1cccc1C(=O)NCC1COc2ccccc2O1 (stereo not drawn)	DAX1 inh-2 4.7, SMARCA2 act 11 (no result: JMJD2C inh, NR2E3 ag-1) | DAX1 inh confirm 5.1 | SF1 AF2mut Luc inactive | SMARCA2 conf 10 | VP16 Luc act 7.1
Cc1noc(C)c1-c1ccc(C(=O)Nc2ccccc2)c2occc12	DAX1 inh-2 9.7, SMARCA2 act 12 (no result: DAX1 inh-1, JMJD2C inh, NR2E3 ag-1) | DAX1 inh confirm 12 | SF1 AF2mut Luc inactive | SMARCA2 conf inactive | VP16 Luc act 16
C=CCNC(=O)CN(C(=O)Cc1ccc(Cl)cc1)c1cccc(Br)c1	none (no result: DAX1 inh-1, JMJD2C inh, NR2E3 ag-1, NR2E3 ag-2)
CCCc1ccc(OCc2ccc(C(=O)N/N=C/c3cccnc3)o2)cc1	DAX1 inh-2 5.9, SMARCA2 act 11 (no result: NR2E3 ag-1) | DAX1 inh confirm 6.9 | SF1 AF2mut Luc 4.3 | SMARCA2 conf inactive | VP16 Luc act 18
Cc1cc(NC(=O)c2ccco2)sc1C	DAX1 inh-2 4.5, SMARCA2 act 9.1 | DAX1 inh confirm 6.4 | SF1 AF2mut Luc 4.5 | SMARCA2 conf 12 | VP16 Luc act 11
COc1ccc(S(=O)(=O)Nc2ccc(F)c(F)c2)cc1C(=O)N1CCOCC1	none
O=C(NN=Cc1ccc2c(c1)OCO2)c1ccccc1	DAX1 inh-2 5.3, SMARCA2 act 11 (no result: JMJD2C inh, NR2E3 ag-1) | DAX1 inh confirm 11 | SF1 AF2mut Luc 5.8 | SMARCA2 conf 8.7 | VP16 Luc act 8.4
Cc1cccc(NC(=O)c2nc[nH]c2C(=O)N(C)Cc2ccccc2)c1	none
Cc1cc(NS(=O)(=O)c2ccc(NC(=O)CSc3nnc(-c4ccccn4)n3Cc3ccco3)cc2)nc(C)n1	none (no result: DAX1 inh-1, JMJD2C inh, NR2E3 ag-1, NR2E3 ag-2)
CC(NC(=O)c1cc(COc2ccccc2)on1)c1nccs1 (stereo not drawn)	DAX1 inh-2 7.3, SMARCA2 act 10 | DAX1 inh confirm 8.3 | SF1 AF2mut Luc 5.2 | SMARCA2 conf inactive | VP16 Luc act 15
O=c1cc(-c2ccccc2Cl)oc2ccc([N+](=O)[O-])c(O)c12	none
N/C(=N\OC(=O)COc1ccc(Cl)cc1Br)c1cccnc1	none
CC1CCC(NC(=O)c2cccn2C)CC1 (stereo not drawn)	DAX1 inh-2 10.0, SMARCA2 act 8.8 (no result: JMJD2C inh, NR2E3 ag-1) | DAX1 inh confirm 14 | SF1 AF2mut Luc 7.4 | SMARCA2 conf 11 | VP16 Luc act 11
c1ccc2c(c1)COc1c3cc4c(cc3nn1-2)OCO4	DAX1 inh-2 8.7, SMARCA2 act 9.5 (no result: JMJD2C inh, NR2E3 ag-1) | DAX1 inh confirm 18 | SF1 AF2mut Luc 9.1 | SMARCA2 conf 15 | VP16 Luc act 11
N#Cc1cccc(NCC(=O)Nc2ccc3c(c2)OCCO3)c1	DAX1 inh-2 5.2, SMARCA2 act 9.8 | DAX1 inh confirm 11 | SF1 AF2mut Luc 4.1 | SMARCA2 conf inactive | VP16 Luc act inactive
N#Cc1ccc2sn(-c3ccccc3)c(=O)c2c1	DAX1 inh-2 7.9, SMARCA2 act 12 (no result: JMJD2C inh, NR2E3 ag-1) | DAX1 inh confirm 5.1 | SF1 AF2mut Luc 3.5 | SMARCA2 conf 7.9 | VP16 Luc act 11
CCOC(=O)c1nn(-c2ccc3c(c2)OCCO3)cc1O	DAX1 inh-2 8.0, SMARCA2 act 11 | DAX1 inh confirm 9.7 | SF1 AF2mut Luc 5.7 | SMARCA2 conf 8.3 | VP16 Luc act 12
COc1ccc(C)cc1NC(=O)c1nnn(Cc2cc(C)ccc2C)c1N	none
CCOC(=S)N/C(=N\S(=O)(=O)c1ccccc1)c1ccccc1	none
CCOC(=O)N1CCN(C(=O)C[C@H]2C[C@@]3(C(=O)OC)C(=C[C@H](COCc4ccccc4)O[C@@H]3C)N(CCc3ccc(OC)c(OC)c3)C2=O)CC1	none (no result: DAX1 inh-1, JMJD2C inh, NR2E3 ag-1, NR2E3 ag-2)
CN(C(=O)C1CCC(=O)N(Cc2cccc(F)c2)C1)C1CCCCC1 (stereo not drawn)	DAX1 inh-2 5.2, SMARCA2 act 9.1 | DAX1 inh confirm 4.0 | SF1 AF2mut Luc inactive | SMARCA2 conf 11 | VP16 Luc act 13
Cc1cnc(NC(=O)Nc2ccc(Cl)cc2)s1	DAX1 inh-2 6.0, SMARCA2 act 12 | DAX1 inh confirm 14 | SF1 AF2mut Luc 6.8 | SMARCA2 conf 8.3 | VP16 Luc act 11
N#C/C(=N\Nc1cccc(F)c1)C(=N)N1CCCCCC1	DAX1 inh-1 7.0, DAX1 inh-2 6.8, SMARCA2 act 8.5 | DAX1 inh confirm 19 | SF1 AF2mut Luc 8.6 | SMARCA2 conf inactive | VP16 Luc act 11
